The values below come from ChEMBL document CHEMBL1221324, “Synthesis and characterization of mitoQ and idebenone analogues as mediators of oxygen consumption in mitochondria” (2010).

Assay [1] concerns CCRF-CEM. In words: Cytoprotective activity against diethyl maleate-induced cell death in human CEM cells assessed as cell viability at 0.1 uM treated 18 hrs before diethyl maleate challenge measured after 4 hrs by trypan blue assay. Format: functional. To be noted: read-out: Activity. In a few lines:
(§1)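 CEM leukemia cells grown in RPMI 1640 with 10% FBS and 1% penicillin-streptomycin; 5 × 10⁵ cells/well pretreated with compound for 18 h, then exposed to 5 mM diethyl maleate at 37 °C, 5% CO2 for 4 h. Viability by 0.4% trypan blue exclusion, as percent of control cells given neither DEM nor compound; mean ± SD, n=3.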

Assay [2] relates to CCRF-CEM. As to the kind of experiment: Cytoprotective activity against diethyl maleate-induced cell death in human CEM cells assessed as cell viability at 2.5 uM treated 18 hrs before diethyl maleate challenge measured after 4 hrs by trypan blue assay. Format: functional. As to conditions: read-out: Activity. In a few lines:
as §1

Assay [3] deals with CCRF-CEM. As to the kind of experiment: Cytoprotective activity against diethyl maleate-induced cell death in human CEM cells assessed as cell viability at 0.5 uM treated 18 hrs before diethyl maleate challenge measured after 4 hrs by trypan blue assay. In kind it is functional. To be noted: read-out: Activity. An outline of the steps: as §1
The subject of assay [4] is C2C12. As to the kind of experiment: Inhibition of rotenone-induced blockade of mitochondrial complex 1 in mouse C2C12 cells assessed as increase of oxygen consumption at 10 uM after 2 hrs by fluorescence assay in presence of FCCP. Format: cell-based. In a few lines:
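C2C12 cells grown in DMEM with 10% FBS and 2 mM glutamine were trypsinized, resuspended in phenol red-free medium and pretreated with 25 nM rotenone. They were plated at 200,000 cells/well on an oxygen biosensor plate and given 10 μM compound with 5 μM FCCP. Fluorescence (ex 485/em 620 nm) was followed for 2 h. Rate is M/T, slope at 50% maximum over time to 50% maximum, in triplicate.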

Active and inactive are the calls of the source. No cut-off for these calls is given here.

Regarding `COC1=C(C)C(=O)C(CCCCCCCCCCO)=C(C)C1=O`, the viability at 0.1 µM in assay [1] is 22.9%. In addition, the viability at 2.5 µM in assay [2] was determined as 82.3%. Besides, the viability at 0.5 µM in assay [3] is 74.7%.
For `CC1=C(C)C(=O)C(CCCCCCCCCCO)=C(C)C1=O`, in that order: 34.8%, 96.3% and 77.3%.
Take `COC1=C(OC)C(=O)C(CCCCC[P+](c2ccccc2)(c2ccccc2)c2ccccc2)=C(C)C1=O`: the “Rescue of oxygen consumption (active/not active)” value in assay [4] is “inactive”.
The same measure, in the same setting: for `COC1=C(OC)C(=O)C(CCC[P+](c2ccccc2)(c2ccccc2)c2ccccc2)=C(C)C1=O` the value was “Active”.
In the case of `COC1=C(OC)C(=O)C(CCCCCCCCCCO)=C(C)C1=O` [IDEBENONE], the viability at 0.1 µM in assay [1] is 24.6%. Besides, in assay [2], the viability at 2.5 µM is 86.2%. Further, the viability at 0.5 µM in assay [3] was 35.8%.
Take `COC1=C(C)C(=O)C(C)=C(CCCCCCCCCCO)C1=O`: in assay [1], the viability at 0.1 µM worked out at 8.27%. For the same compound, the viability at 2.5 µM in assay [2] came out at 77.1%. The viability at 0.5 µM in assay [3] was 21.2%.
Consider `COC1=C(OC)C(=O)C(CCCCCCCCCCCCCCC[P+](c2ccccc2)(c2ccccc2)c2ccccc2)=C(C)C1=O`, for which the “Rescue of oxygen consumption (active/not active)” value in assay [4] is “inactive”.
Same read-out and setting: the entry for `COC1=C(OC)C(=O)C(CCCCCCCCCC[P+](c2ccccc2)(c2ccccc2)c2ccccc2)=C(C)C1=O` is “inactive”.
